Data from ChEMBL document CHEMBL4513216, “Probing the Open Global Health Chemical Diversity Library for Multistage-Active Starting Points for Next-Generation Antimalarials” (ACS Infect Dis, 2020).

Test: Toxicity liver stage against HepG2, at 10uM
Format: cell-based
Design: test concentration 10 uM, cell line HepG2-A16-CD81EGFP
Settings: human, HepG2-A16-CD81EGFP cells; read-out: INHIBITION
Procedure, shortened: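 Uninfected HepG2-A16-CD81EGFP cells, 3 × 10^3 per well, 1536-well, plated on prespotted compound at 10 μM final, parasite-free screening media added to match infected plates; puromycin 10 μM positive, DMSO 0.5% negative; run in parallel with 48 h PbLuc assay at 37 °C, 5% CO2; viability by CellTiter-Glo luminescence, normalized to controls.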

Row | Structure (SMILES) | cytotoxicity at 10 µM [%]
1 | CC(C)(C)NC(=O)CN1CCCN(c2ccc(C#N)cn2)CC1 | -4.31
2 | Cc1[nH]ncc1CCCNC(=O)Nc1ccc(C#N)cc1 | 1.8
3 | F[C@@H]1CN(Cc2ccccc2)C[C@@H]1OCc1nc2ccccc2[nH]1 | 4.61
4 | O=C([C@@H]1Cc2[nH]cnc2CN1Cc1cc2ccccc2o1)N1CCCC1 | 2.23
5 | CCCNc1ccc(C(=O)NCCc2ccc(Cl)cc2)cn1 | -1.05
6 | O=c1n(Cc2ccc(F)cc2)nc2ncccn12 | -8.18
7 | CCCn1cnc2c(cnn2-c2cccc(C)c2C)c1=O | -8.17
8 | O=C(NCc1ccco1)[C@H]1C[C@H]2OCC[C@H]2N(C(=O)c2ccnnc2)C1 | -10.3
9 | CS(=O)(=O)NC[C@@H]1OC[C@H]2CN(C(=O)c3cnccn3)CC[C@H]21 | 2.98
10 | CS(=O)(=O)N1CCC2(COCc3cnc(-c4ccccc4)nc32)C1 (configuration not stated) | 1.22
11 | Cc1cc(O)c(OCC(=O)/N=c2\[nH]c(C)c(C)s2)cn1 | 8.6
12 | OCCNc1nc(Nc2ccccc2)c2nccnc2n1 | 3.72
13 | Cn1nc(CNC(=O)C2CC2)cc1C1CC1 | 1.96
14 | CC(C)NC(=O)c1ccc2c(c1)nc1n2CCN(C(C)C)C1 | 3.54
15 | COc1ccc2nnc(C(=O)NC3CCCC3)nc2c1 | 6.17
16 | CCn1cc(CN(C)S(=O)(=O)c2ccc(Cl)cc2)cn1 | 3.77
17 | CC(C)N1CCC(Cc2cncc(-c3cccc(C(=O)O)c3)n2)C1 (configuration not stated) | 9.11
18 | CCOc1cccc(NC(=O)c2cc[nH]n2)n1 | 3.51
19 | COCC(=O)Nc1ccc(C)cc1-c1nc(C2CC2)no1 | -3.67
20 | NC(=O)c1ccc(N2CCN(CCCc3cn[nH]c3)CC2)cc1 | -153
21 | COc1ncccc1CNCc1cnc(N2CCOCC2)nc1 | 2.38
22 | Cn1cc(NC(=O)N2CCCC2c2cccnc2)ccc1=O (configuration not stated) | -3.73
23 | O=C(NCC1CC1)c1ccc(NC(=O)c2ccco2)cc1 | 7.91

Row | Structure (SMILES) | cytotoxicity at 10 µM [%]
24 | COc1ccc(OC)c(-c2csc(-c3cccc(C(=O)O)c3)n2)c1 | 3.75
25 | COCCNC(=O)NCC(C)c1ccccc1OC (configuration not stated) | 0.284
26 | CCc1nc(CN2CCCN(C(=O)c3cccn3C)CC2)cs1 | 3.41
27 | c1cnc(-c2nc(C3CCOC3)no2)cn1 (configuration not stated) | 7.09
28 | CCn1ccnc1CN1CCN(c2ncnc3ccccc23)CC1 | -1.8
29 | Cc1noc(C)c1CCCNC(=O)C1CCCN(C(=O)C2CC2)C1 (configuration not stated) | -0.185
30 | Cn1c(NCC(=O)N2CCCCC2)c(C#N)c(=O)n(C)c1=O | 5.83
31 | COc1ccc(N(C)C(=O)c2ccc(Cl)c(S(C)(=O)=O)c2)cn1 | -11.2
32 | Cc1ccc(S(=O)(=O)NC(=O)COc2cccc(C#N)c2)c(C)c1 | 3.73
33 | CC(NC(=O)Nc1cc(F)cc(F)c1)c1nc[nH]n1 (configuration not stated) | -4.02
34 | CC(Cn1cccn1)NC(=O)Nc1ccc(N2CCCC2)nc1 (configuration not stated) | -0.708
35 | Fc1cccc(-n2cccn2)c1NCc1nnc(C2CC2)o1 | -5.48
36 | Cc1cc(NC(=O)N2CCOC(C(N)=O)C2)ccc1Br (configuration not stated) | -154
37 | Cc1ccc(C(=O)NCC2Cc3ccccc3O2)cc1S(C)(=O)=O (configuration not stated) | 1.05
38 | COc1ncnc(N)c1CNCC(C)SC (configuration not stated) | -0.554
39 | O=C1CC(CNc2cncc(Cl)n2)c2ccccc2N1 (configuration not stated) | -0.99
40 | CCC1CN(c2cnn(-c3ccccc3)c(=O)c2Cl)CCO1 (configuration not stated) | -17.4
41 | CCCN(CCC)S(=O)(=O)NCCc1cc(C)ccc1OC | 7.75
42 | Cc1cc(CNC(=O)c2cc(C(C)C)n(C)n2)ccc1S(C)(=O)=O | -3.11
43 | COCCN(CCN(C)C)C(=O)NC1CCc2ccccc2C1 (configuration not stated) | -5.17
44 | CC(C)OCc1cccc(NC(=O)N2CCCC(CCC(N)=O)C2)c1 (configuration not stated) | 3.49
45 | Cc1ccccc1C(NC(=O)CNC(=O)c1ccoc1C)C(C)C (configuration not stated) | 2.74
46 | CCc1cnc(NC(=O)NC2CCN(C3CCCC3)CC2)s1 | -7.27

Row | Structure (SMILES) | cytotoxicity at 10 µM [%]
47 | Cc1cccc(CC(=O)Nc2cccnc2N2CCC(CO)CC2)c1 | -2.23
48 | O=C(CNc1ccc(OC2CCOC2)cc1)NCc1ccc(F)cc1 (configuration not stated) | 3.4
49 | CC(=O)c1cccc(NCC(=O)NC(N)=O)c1 | 2.54
50 | Cn1cc(-c2csc(N3CCOCC3)n2)cn1 | 0.469
51 | Cc1csc2ncc(-c3ccnc(N4CCCC4)n3)c(=O)n12 | -13.2
52 | CCOC(=O)N1CCC2(CC1)N=C(CCC(C)C)NC2=O | -6.55
53 | Cc1ccccc1[C@@H]1CN(CCOCCO)C[C@H]1C(=O)O | -4.54
54 | Cn1c(Cn2ccnc2)nnc1C1CCN(C(=O)c2ccoc2)CC1 | -120
55 | CC(C)Cc1cc(C(=O)NCC2CCCN(c3ccccn3)C2)on1 (configuration not stated) | 0.101
56 | Cc1ccnc(N2CCN(C3CCS(=O)(=O)C3)CC2)n1 (configuration not stated) | -2.71
57 | CN1CCCC2(CCN(c3cccc(C(F)(F)F)n3)C2)C1=O (configuration not stated) | 7.87
58 | COc1ccccc1[C@@H]1CN(Cc2cnc(N(C)C)nc2)C[C@H]1C(=O)O | -3.89
59 | CC(C)Cc1cc(C(=O)NCC2CCCN(Cc3ccco3)C2)on1 (configuration not stated) | -5.12
60 | O=C(Nc1ccc(-c2ccco2)cc1)C1CCCN(Cc2ccon2)C1 (configuration not stated) | 1.17
61 | CC(C1CCN(Cc2ccccc2OC(F)F)CC1)N1CCOCC1 (configuration not stated) | -7.4
62 | O=c1[nH]c2ccccc2cc1CN(Cc1ccccn1)CC1CCCO1 (configuration not stated) | -4.84
63 | CC(O)C1CCN(C(=O)Nc2nc(-c3ccccc3)ns2)CC1 (configuration not stated) | -135
64 | COc1cc2[nH]c(=O)c(CN3CCC[C@@H]3C(N)=O)cc2c(OC)c1OC | -6.84
65 | Cc1nc(C(C)C)sc1C(=O)NCCSc1ccccn1 | 3.76
66 | Cc1cc(C(=O)N2CCC3(CCC(=O)N(CC(N)=O)C3)CC2)ccc1O | -7.5
67 | CC(NC(=O)c1cc2n(n1)CCCN(C)C2)c1cn2ncsc2n1 (configuration not stated) | -6.73
68 | NC(=O)CCn1cc(CNCCCc2ccncc2)c2ccccc21 | 7.28
69 | Cc1ccc(NC(=O)N2CCCC(O)(CO)CC2)cc1Cl (configuration not stated) | 1.96

Row | Structure (SMILES) | cytotoxicity at 10 µM [%]
70 | COc1ncccc1-c1cc(C(=O)NC2CC2)ccn1 | -11.8
71 | OCC(CO)N1CCC(c2nnc(Cn3ccnc3)n2C2CC2)CC1 | -4.36
72 | COCCN(C)c1nc(-c2ccncc2)nc2c1CCN(C(C)=O)C2 | -2.16
73 | O=C1CC2(CCN(Cc3ccc(-c4ccn[nH]4)s3)CC2)CN1 | -137
74 | COc1ccc(OC)c(C2CCN(C3CCOCC3)C2)c1 (configuration not stated) | -6.28
75 | NC(=O)N1CCCC(C(=O)NCc2noc(Cc3ccccc3)n2)C1 (configuration not stated) | 2.4
76 | CCC(C(=O)NC(C)(C)C)n1cccc(OC)c1=O (configuration not stated) | -1.04
77 | CCOCC(=O)N1CCc2c(ncnc2N2CCOCC2)C1 | -6.63
78 | CC(=O)NC1CC(C)(C)Cc2c1cnn2-c1cccc(F)c1 (configuration not stated) | -144
79 | COCCCN1CC2(CCCN(c3ncnc4[nH]ccc34)C2)CCC1=O (configuration not stated) | -4.67
80 | CN(C)C(=O)Cc1ccc(NC(=O)NC2CCCCC2)cc1 | -11.3
81 | O=C(c1cc(COc2ccc3c(c2)OCO3)[nH]n1)N1CC=CC1CO (configuration not stated) | -6.49
82 | CC(c1nc(C2CC2)no1)N1CCN(CCN2CCCC2=O)CC1 (configuration not stated) | -10.9
83 | Cc1ccc(N2CCCN(C(=O)C3CCCO3)CC2)nn1 (configuration not stated) | -11.1
84 | Cc1nc(CC(=O)N2CCc3nnc(N(C)C)cc3C2)cs1 | -7.07
85 | COc1cc(C)nc(N2CCN(C(=O)CSC)CC2)n1 | -6.42
86 | Cc1cnn(CCNCc2csc(-c3ccsc3)n2)c1 | -6.75
87 | CC(C)Oc1ncccc1CNC(=O)N1CCC(n2cccc2)CC1 | 3.48
88 | CC(Cn1cccn1)NC(=O)NCCc1cccs1 (configuration not stated) | -15.3
89 | c1csc(-c2noc(CN3CCCC3Cn3cccn3)n2)c1 (configuration not stated) | -12.7
90 | CCN(Cc1cccc2c1OCO2)C(=O)Nc1ccccn1 | -21.7
91 | Cc1cc(NC(=O)CN2CCC(N3CCNC3=O)CC2)on1 | 2.99
92 | Cc1cnn(CC2CCCN2C(=O)c2ccc(F)c(F)c2)c1 (configuration not stated) | -7.68

Row | Structure (SMILES) | cytotoxicity at 10 µM [%]
93 | CCN(CC)CC(=O)N1CCCCC1c1nc(C)cs1 (configuration not stated) | -5.78
94 | COc1cc(CNC(=O)Nc2nnc(C(C)C)s2)ccn1 | -8.24
95 | O=C(CCOCC(F)(F)F)N1CCCC(n2ccnc2)C1 (configuration not stated) | -8.14
96 | CN(CCc1ccncc1)CC1CCCN1c1cccnn1 (configuration not stated) | 1.09
97 | O=C(NCCCn1ccnc1)NCC(c1ccco1)N1CCCCC1 (configuration not stated) | 5.71
98 | CCOc1ccc(OCC(O)CN2CCN(S(C)(=O)=O)CC2)cc1 (configuration not stated) | -36.8
99 | O=C(c1csc(-c2cccs2)n1)N1CCCC1Cn1cccn1 (configuration not stated) | -4.69
100 | CNC(=O)[C@@H](c1ccccc1OC)N1CCC[C@H]1C(=O)N1CC[C@@H](O)C1 | -2.71
101 | CN1C(=O)CC(c2ccccc2)C12CCN(CCO)CC2 (configuration not stated) | 6.47
102 | Cc1cccc(C(=O)N2C[C@@H](OCc3ccncc3)[C@@H]3OCCC[C@@H]32)n1 | -5.06
103 | COc1ccc2c(c1)C1(CCN(Cc3cnn(C)c3)CC1)N(C)CC2 | -136
104 | CCN(C)c1ncnc2c1CCN(C(=O)c1cnccn1)CC2 | -1.86
105 | O=C(NCc1ccco1)[C@H]1CC[C@@H]2[C@@H](CCN2Cc2cccnc2)O1 | -3.68
106 | CN(C)CCN1C(=O)C[C@@H]2[C@@H]1CCN2S(=O)(=O)c1ccccc1 | -7.52
107 | Cc1occc1C(=O)N1C[C@@H](OCc2cccnc2)[C@H]2OCCC[C@@H]21 | 3.16
108 | COCCO[C@H]1CCN(Cc2ccsc2)[C@H]1Cc1cccnc1 | -2.57
109 | O=C(c1ccncc1)N1CC[C@H]2[C@H]1CCN2S(=O)(=O)C1CC1 | -126
110 | Fc1cnc(N2CCCn3c(nnc3Cn3ccnc3)C2)nc1 | -140
111 | CCNc1nc2cn(-c3ccc(Cl)cc3)c(=O)c-2c[nH]1 | 7.67
112 | Cc1cc(CN2C[C@@H]3CC[C@H]2CN(Cc2c(C)noc2C)C3)ccc1F | -6.74
